The source made the active and inactive calls. The rule behind the calls is not given here.
Legend:
[1] = molecular target: T1, Sodium channel protein type 3 subunit alpha (Homo sapiens, UniProt Q9NY46); experiment: Inhibition of human Nav1.3 expressed in CHO cells under resting state by automated patch clamp electrophysiology analysis; assay type: cell-based
[2] = molecular target: T1, Sodium channel protein type 3 subunit alpha; experiment: Inhibition of human Nav1.3 expressed in CHO cells under inactivated state by automated patch clamp electrophysiology analysis; assay type: cell-based
[3] = molecular target: T2, Sodium channel protein type 5 subunit alpha (Homo sapiens, UniProt Q14524); experiment: Inhibition of human Nav1.5 expressed in CHO cells under tonic pulse 1 by automated patch clamp electrophysiology analysis; assay type: cell-based
T2 sequence (Q14524 whole entry): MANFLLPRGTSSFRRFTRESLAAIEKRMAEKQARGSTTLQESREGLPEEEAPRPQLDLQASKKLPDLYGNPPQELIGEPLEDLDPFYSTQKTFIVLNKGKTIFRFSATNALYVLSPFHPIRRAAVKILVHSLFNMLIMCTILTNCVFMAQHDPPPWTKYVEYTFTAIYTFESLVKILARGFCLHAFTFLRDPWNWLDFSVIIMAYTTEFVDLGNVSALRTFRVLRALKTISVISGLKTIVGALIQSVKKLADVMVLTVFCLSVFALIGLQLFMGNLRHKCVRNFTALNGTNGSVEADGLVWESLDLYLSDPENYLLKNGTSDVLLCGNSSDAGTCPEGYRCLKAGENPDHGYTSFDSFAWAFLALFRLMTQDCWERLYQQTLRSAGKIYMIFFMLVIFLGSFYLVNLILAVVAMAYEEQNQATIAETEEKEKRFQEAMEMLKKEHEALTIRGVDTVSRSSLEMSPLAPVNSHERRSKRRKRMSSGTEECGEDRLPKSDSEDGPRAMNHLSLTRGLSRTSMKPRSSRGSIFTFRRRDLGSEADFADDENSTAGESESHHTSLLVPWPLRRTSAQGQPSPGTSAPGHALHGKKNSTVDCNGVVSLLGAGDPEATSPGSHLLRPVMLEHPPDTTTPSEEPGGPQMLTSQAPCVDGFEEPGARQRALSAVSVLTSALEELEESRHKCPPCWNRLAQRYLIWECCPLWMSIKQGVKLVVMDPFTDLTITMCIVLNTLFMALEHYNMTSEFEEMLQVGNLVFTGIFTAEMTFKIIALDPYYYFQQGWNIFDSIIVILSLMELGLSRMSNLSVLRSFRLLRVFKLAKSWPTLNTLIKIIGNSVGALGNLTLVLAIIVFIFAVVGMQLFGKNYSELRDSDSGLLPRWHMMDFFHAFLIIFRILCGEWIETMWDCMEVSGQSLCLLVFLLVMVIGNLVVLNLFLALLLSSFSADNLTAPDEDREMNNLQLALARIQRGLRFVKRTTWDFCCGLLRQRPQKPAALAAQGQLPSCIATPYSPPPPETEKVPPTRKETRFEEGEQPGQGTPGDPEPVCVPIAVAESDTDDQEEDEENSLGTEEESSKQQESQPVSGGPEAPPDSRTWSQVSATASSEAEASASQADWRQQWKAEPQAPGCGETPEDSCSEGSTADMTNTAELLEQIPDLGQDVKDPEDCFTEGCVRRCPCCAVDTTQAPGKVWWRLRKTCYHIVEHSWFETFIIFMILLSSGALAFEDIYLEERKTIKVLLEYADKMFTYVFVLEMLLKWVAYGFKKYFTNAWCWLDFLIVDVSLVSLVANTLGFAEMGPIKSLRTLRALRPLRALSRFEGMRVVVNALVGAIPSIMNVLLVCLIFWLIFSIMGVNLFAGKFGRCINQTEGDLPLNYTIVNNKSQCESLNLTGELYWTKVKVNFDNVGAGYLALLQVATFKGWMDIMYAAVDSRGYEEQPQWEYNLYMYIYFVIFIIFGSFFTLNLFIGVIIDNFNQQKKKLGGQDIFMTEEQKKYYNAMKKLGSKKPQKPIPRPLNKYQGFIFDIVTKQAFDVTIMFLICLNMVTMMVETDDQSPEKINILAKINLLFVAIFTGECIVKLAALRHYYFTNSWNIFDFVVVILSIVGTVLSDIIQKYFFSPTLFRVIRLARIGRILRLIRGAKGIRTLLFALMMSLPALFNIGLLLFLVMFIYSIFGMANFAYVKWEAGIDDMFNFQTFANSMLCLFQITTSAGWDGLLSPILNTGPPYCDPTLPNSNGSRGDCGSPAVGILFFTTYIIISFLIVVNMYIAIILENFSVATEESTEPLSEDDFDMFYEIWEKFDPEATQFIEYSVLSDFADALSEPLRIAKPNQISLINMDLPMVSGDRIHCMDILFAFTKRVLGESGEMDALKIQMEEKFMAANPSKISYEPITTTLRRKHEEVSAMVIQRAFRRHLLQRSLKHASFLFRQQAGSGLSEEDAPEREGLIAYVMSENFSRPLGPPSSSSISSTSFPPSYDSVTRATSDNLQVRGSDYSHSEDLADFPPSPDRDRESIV

[4] = molecular target: T3, Sodium channel protein type 9 subunit alpha (Homo sapiens, UniProt Q15858); experiment: Inhibition of human Nav1.7 expressed in CHO cells under resting state by automated patch clamp electrophysiology analysis; assay type: cell-based
[5] = molecular target: T3, Sodium channel protein type 9 subunit alpha; experiment: Inhibition of human Nav1.7 expressed in CHO cells under inactivated state by automated patch clamp electrophysiology analysis; assay type: cell-based
[6] = molecular target: T2, Sodium channel protein type 5 subunit alpha; experiment: Inhibition of human Nav1.5 expressed in CHO cells under resting state by automated patch clamp electrophysiology analysis; assay type: cell-based
[7] = molecular target: T2, Sodium channel protein type 5 subunit alpha; experiment: Inhibition of human Nav1.5 expressed in CHO cells under inactivated state by automated patch clamp electrophysiology analysis; assay type: cell-based
[8] = molecular target: Sodium channel protein type 1 subunit alpha (Homo sapiens) (UniProt P35498); experiment: Inhibition of human Nav1.1 expressed in Xenopus laevis oocytes at closed state at 1 uM by two electrode voltage-clamp assay; assay type: cell-based; conditions: Oocyte
Procedure, shortened: (§1)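 TEVC on Nav channels expressed in Xenopus laevis oocytes. Each oocyte was injected with 50 nL cRNA at 1 ng/nL and recorded 1–4 days later at 18–22 °C. Bath (mM): NaCl 96, KCl 2, CaCl2 1.8, MgCl2 2, HEPES 5, pH 7.4. Electrodes held 3 M KCl at 0.8–1.5 MΩ. Compound tested at 1 μM. Mean ± SD, n ≥ 5.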

[9] = molecular target: Sodium channel protein type 2 subunit alpha (Rattus norvegicus) (UniProt P04775); experiment: Inhibition of rat Nav1.2 expressed in Xenopus laevis oocytes at closed state at 1 uM by two electrode voltage-clamp assay; assay type: cell-based; conditions: Oocyte; procedure, shortened: as §1
[10] = molecular target: Sodium channel protein type 3 subunit alpha (Rattus norvegicus) (UniProt P08104); experiment: Inhibition of rat Nav1.3 expressed in Xenopus laevis oocytes at 1 uM under inactivated state by two electrode voltage-clamp assay relative to control; assay type: cell-based; conditions: Oocyte; procedure, shortened: as §1
Sequence of Sodium channel protein type 3 subunit alpha (Rattus norvegicus) (P08104 whole entry): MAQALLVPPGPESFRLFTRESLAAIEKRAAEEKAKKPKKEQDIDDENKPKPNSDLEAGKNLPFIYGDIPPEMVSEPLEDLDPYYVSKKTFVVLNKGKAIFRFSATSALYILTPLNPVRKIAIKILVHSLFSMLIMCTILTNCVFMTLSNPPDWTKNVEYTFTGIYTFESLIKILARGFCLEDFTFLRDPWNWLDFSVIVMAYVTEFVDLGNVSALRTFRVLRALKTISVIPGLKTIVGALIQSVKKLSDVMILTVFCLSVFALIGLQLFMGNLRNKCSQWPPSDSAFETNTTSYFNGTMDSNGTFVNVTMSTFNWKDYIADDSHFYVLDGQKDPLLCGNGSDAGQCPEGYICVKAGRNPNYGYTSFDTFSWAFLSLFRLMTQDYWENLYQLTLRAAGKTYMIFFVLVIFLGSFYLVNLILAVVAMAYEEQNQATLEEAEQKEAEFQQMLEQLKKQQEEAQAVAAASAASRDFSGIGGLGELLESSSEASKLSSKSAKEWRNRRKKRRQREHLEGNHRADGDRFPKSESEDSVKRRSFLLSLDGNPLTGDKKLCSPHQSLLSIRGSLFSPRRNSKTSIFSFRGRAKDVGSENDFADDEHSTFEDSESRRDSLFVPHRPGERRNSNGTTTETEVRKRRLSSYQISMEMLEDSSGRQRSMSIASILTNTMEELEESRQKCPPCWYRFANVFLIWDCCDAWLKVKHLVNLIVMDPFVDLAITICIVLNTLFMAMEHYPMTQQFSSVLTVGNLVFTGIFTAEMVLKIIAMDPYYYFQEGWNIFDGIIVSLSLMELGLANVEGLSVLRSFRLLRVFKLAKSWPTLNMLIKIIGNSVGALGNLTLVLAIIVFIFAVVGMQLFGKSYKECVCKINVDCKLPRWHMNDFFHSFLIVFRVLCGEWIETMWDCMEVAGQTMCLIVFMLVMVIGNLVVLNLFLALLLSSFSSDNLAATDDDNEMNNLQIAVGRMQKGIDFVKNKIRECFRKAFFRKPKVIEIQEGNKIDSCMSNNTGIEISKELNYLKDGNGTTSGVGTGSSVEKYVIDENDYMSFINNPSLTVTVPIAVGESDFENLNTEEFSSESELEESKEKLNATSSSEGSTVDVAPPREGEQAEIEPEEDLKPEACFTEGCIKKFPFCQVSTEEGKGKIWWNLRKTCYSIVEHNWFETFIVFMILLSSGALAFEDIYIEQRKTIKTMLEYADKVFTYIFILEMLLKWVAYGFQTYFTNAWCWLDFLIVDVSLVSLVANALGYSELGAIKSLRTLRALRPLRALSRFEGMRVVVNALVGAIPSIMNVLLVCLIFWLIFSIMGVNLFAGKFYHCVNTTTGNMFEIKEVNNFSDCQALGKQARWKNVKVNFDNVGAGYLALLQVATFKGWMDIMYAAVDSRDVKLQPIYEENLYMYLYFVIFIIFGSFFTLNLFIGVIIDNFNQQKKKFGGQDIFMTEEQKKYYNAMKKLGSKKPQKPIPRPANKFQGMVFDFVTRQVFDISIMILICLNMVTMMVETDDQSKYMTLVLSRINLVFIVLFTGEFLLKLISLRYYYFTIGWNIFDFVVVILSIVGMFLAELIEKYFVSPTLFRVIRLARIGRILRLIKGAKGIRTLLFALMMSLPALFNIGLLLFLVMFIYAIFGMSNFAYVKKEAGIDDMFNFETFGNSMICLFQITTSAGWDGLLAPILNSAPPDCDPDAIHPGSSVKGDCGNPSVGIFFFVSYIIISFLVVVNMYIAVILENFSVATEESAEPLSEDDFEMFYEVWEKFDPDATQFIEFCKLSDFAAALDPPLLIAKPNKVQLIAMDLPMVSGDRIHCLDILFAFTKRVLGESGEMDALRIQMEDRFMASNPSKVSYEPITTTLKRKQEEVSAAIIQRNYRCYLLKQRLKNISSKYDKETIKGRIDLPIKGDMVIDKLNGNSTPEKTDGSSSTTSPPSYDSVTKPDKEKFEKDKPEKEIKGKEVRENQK

[11] = molecular target: Sodium channel protein type 4 subunit alpha (Rattus norvegicus) (UniProt P15390); experiment: Inhibition of rat Nav1.4 expressed in Xenopus laevis oocytes at closed state at 1 uM by two electrode voltage-clamp assay; assay type: cell-based; conditions: Oocyte; procedure, shortened: as §1
[12] = molecular target: T2, Sodium channel protein type 5 subunit alpha; experiment: Inhibition of human Nav1.5 expressed in Xenopus laevis oocytes at closed state at 1 uM by two electrode voltage-clamp assay; assay type: cell-based; conditions: oocyte; procedure, shortened: as §1
[13] = molecular target: Sodium channel protein type 8 subunit alpha (Mus musculus) (UniProt Q9WTU3); experiment: Inhibition of mouse Nav1.6 expressed in Xenopus laevis oocytes at closed state at 1 uM by two electrode voltage-clamp assay; assay type: cell-based; conditions: Oocyte; procedure, shortened: as §1
[14] = molecular target: T3, Sodium channel protein type 9 subunit alpha; experiment: Inhibition of human Nav1.7 expressed in Xenopus laevis oocytes at closed state at 1 uM by two electrode voltage-clamp assay; assay type: cell-based; conditions: Oocyte; procedure, shortened: as §1
[15] = molecular target: Sodium channel protein type 10 subunit alpha (Homo sapiens) (UniProt Q9Y5Y9); experiment: Inhibition of human Nav1.8 expressed in Xenopus laevis oocytes at closed state at 1 uM by two electrode voltage-clamp assay; assay type: cell-based; conditions: Oocyte; procedure, shortened: as §1
[16] = molecular target: Sodium channel protein type 3 subunit alpha (Rattus norvegicus) (UniProt P08104); experiment: Inhibition of rat Nav1.3 expressed in Xenopus laevis oocytes at 1 uM under resting state by two electrode voltage-clamp assay relative to control; assay type: cell-based; conditions: Oocyte; procedure, shortened: as §1
[17] = molecular target: T2, Sodium channel protein type 5 subunit alpha; experiment: Inhibition of human Nav1.5 expressed in CHO cells by automated patch clamp electrophysiology analysis
[18] = test system: HepG2; experiment: Cytotoxicity against human HepG2 cells

IC50 [1] [µM]	IC50 [2] [µM]	IC50 [4] [µM]	IC50 [5] [µM]	inhibition [8]	inhibition [9]	inhibition [10] [%]	inhibition [11]	inhibition [13]	inhibition [14]	inhibition [15]	inhibition [16] [%]	SMILES	IC50 [3] [µM]	IC50 [6] [µM]	IC50 [7] [µM]	inhibition (INH) [12]	IC50 [17] [µM]	IC50 [18] [µM]
6.9	0.02	> 30	7.1	inactive	inactive	63	inactive	inactive	inactive	inactive	< 9	O=C(Nc1ccc(S(=O)(=O)Nc2nccs2)cc1)C1CC1c1ccc(F)c(F)c1 (racemic)	> 30	> 30	3	Not Active	> 30	
												COc1cc([C@@H]2c3cc4c(cc3[C@@H](O[C@@H]3O[C@@H]5CO[C@@H](C)O[C@H]5[C@H](O)[C@H]3O)[C@H]3COC(=O)[C@H]23)OCO4)cc(OC)c1O [ETOPOSIDE]						30.2

From ChEMBL document CHEMBL5620393, “New aryl and acylsulfonamides as state-dependent inhibitors of Nav1.3 voltage-gated sodium channel” (Eur J Med Chem, 2023)
